Measured values: ChEMBL document CHEMBL1134473, “Synthesis and biological evaluation of pyrrolinic isosteres of rilmenidine. Discovery of cis-/trans-dicyclopropylmethyl-(4,5-dimethyl-4,5-dihydro-3H-pyrrol-2-yl)-amine (LNP 509), an I1 imidazoline receptor selective ligand with hypotensive activity” (J Med Chem, 2001)

Assay: Displacement of [3H]RX-821002 from alpha-2 adrenergic receptor of calf frontal cortex membranes
Assay type: tissue-based, Bos taurus
Outline: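 Calf frontal cortex membranes (0.5 mg protein/mL) incubated 60 min at 25 °C with 0.8 nM [3H]RX821002 plus 0.3 µM 5HT to mask 5HT1A sites, in 50 mM sodium phosphate pH 7.4, drug 10^-9 to 10^-4 M. Nonspecific binding with 10 µM phentolamine. Bound ligand separated by GF/C filtration and counted. Three experiments in triplicate; Ki by Cheng-Prusoff.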

| SMILES | Log Ki |
| --- | --- |
| C1CN=C(NC(C2CC2)C2CC2)C1 | > -5 |
| C1CCC2N=C(NC(C3CC3)C3CC3)CC2C1 (stereo not drawn) | > -5 |
| CC1CCC(NC(C2CC2)C2CC2)=N1 (stereo not drawn) | > -5 |
| CC1CCN=C1NC(C1CC1)C1CC1 (stereo not drawn) | > -5 |
| CCC1CCC(NC(C2CC2)C2CC2)=N1 (stereo not drawn) | > -5 |
| CC1CN=C(NC(C2CC2)C2CC2)C1 (stereo not drawn) | > -5 |
| CC1CC(NC(C2CC2)C2CC2)=NC1C (mixture of isomers) | > -5 |
| C1COC(NC(C2CC2)C2CC2)=N1 [RILMENIDINE] | -7.25 |
